Laboratory results published in ChEMBL document CHEMBL3243993, “Cardenolide analogues. 4. (20R)- and (20S)-Cardanolides: on the roles of the 20(22)-ene and 14beta-hydroxyl in genin activity” (J Med Chem, 1979).

Tests used:
[1] = Inhibition of rat brain (Na+,K+)ATPase in presence of appropriate Mg2+ and Na+; details: read-out: I50
[2] = Inhibition of rat brain (Na+,K+)ATPase incubated for 10 mins followed by Kcl added in presence of appropriate Mg2+ and Na+; details: read-out: I50
In short: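 Steroids added in ethanol to the (Na+,K+)ATPase tubes, at most 20 μL ethanol per tube. After 10 min, KCl was added to start (Na+,K+)ATPase activity. Where a steroid was insoluble in the medium, no precise value could be obtained.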

[3] = Solubility of the compound in steroid medium; assay type: physicochemical
In short: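 Observed in the (Na⁺,K⁺)ATPase assay medium. Steroids were added in ethanol to the enzyme tubes, at no more than 20 μL ethanol per tube. After 10 min, KCl was added to start (Na⁺,K⁺)ATPase activity.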

SMILES | IC50 [1] | IC50 [2] | solubility [3]
C=C1C(=O)OC[C@H]1[C@H]1CC=C2[C@@H]3CC[C@@H]4C[C@@H](O)CC[C@]4(C)[C@H]3CC[C@@]21C | 100 µM | 100 µM | Insoluble
C[C@]12CC[C@H](O)C[C@H]1CC[C@@H]1[C@@H]2CC[C@]2(C)[C@@H]([C@@H]3COC(=O)C3)CC[C@]12O | 14 µM | 11 µM | –
C[C@]12CC[C@H](O)C[C@H]1CC[C@@H]1[C@@H]2CC[C@]2(C)[C@@H]([C@H]3COC(=O)C3)CC[C@]12O | 14 µM | 12 µM | –
C=C1C(=O)OC[C@H]1[C@H]1CC[C@]2(O)[C@@H]3CC[C@@H]4C[C@@H](O)CC[C@]4(C)[C@H]3CC[C@]12C | 70 µM | 60 µM | –
C=C1C(=O)OC[C@@H]1[C@H]1CC[C@]2(O)[C@@H]3CC[C@@H]4C[C@@H](O)CC[C@]4(C)[C@H]3CC[C@]12C | 70 µM | 70 µM | –
C=C1C(=O)OC[C@@H]1[C@H]1CC=C2[C@@H]3CC[C@@H]4C[C@@H](O)CC[C@]4(C)[C@H]3CC[C@@]21C | 30 µM | 20 µM | –
C[C@]12CC[C@H](O)C[C@H]1CC[C@@H]1[C@@H]2CC[C@]2(C)[C@@H](C3=CC(=O)OC3)CC[C@]12O [DIGITOXIGENIN] | 0.35 µM | 0.35 µM | –
